Reference: ChEMBL document CHEMBL1149585, “Toward the development of chemoprevention agents. Part 1: Design, synthesis, and anti-inflammatory activities of a new class of 2,5-disubstituted-dioxacycloalkanes” (Bioorg Med Chem, 2007)

Assays:
Mus musculus [1] = test: Antiinflammatory activity against xylene-induced ear edema in Kunming mouse assessed as edema weight at 20 mg/kg, po after 2 hrs relative to control; type: functional
Procedure, shortened: (§1)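 Male Kunming mice (groups of 12; n = 11 per table footnote) were dosed orally as a suspension in 0.5% CMC, with CMC vehicle and positive control groups. After 30 min, 0.03 ml xylene went on both surfaces of the right ear, with the left ear as control. Mice were killed 2 h later. 7 mm ear punches were weighed, and edema was taken as right minus left weight. Groups were compared by one-way ANOVA, p < 0.05.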

Mus musculus [2] = test: Antiinflammatory activity against xylene-induced ear edema in Kunming mouse assessed as edema weight at 30 mg/kg, po after 2 hrs relative to control; type: functional; procedure, shortened: as §1
Mus musculus [3] = test: Inhibition of xylene-induced ear edema in Kunming mouse at 30 mg/kg, po after 2 hrs relative to control; type: functional; procedure, shortened: as §1
Mus musculus [4] = test: Toxicity in mouse assessed as tail bleeding time at 200 mg/kg, po after 45 mins; type: organism-based; set-up: dose 200 mg/kg, route oral; conditions: in vivo, 0.75 h
Procedure, shortened: (§2)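 Male mice (18–22 g) were dosed orally, and bleeding time was recorded before dosing and at each post-dose time. Each mouse was held in a tube with its tail protruding, and a 2 mm tail cut was made. Blood was wiped away with tissue every 30 s until bleeding ceased, and the time was recorded. The comparison group received NS.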

Mus musculus [5] = test: Toxicity in mouse assessed as tail bleeding time at 200 mg/kg, po after 60 mins; type: organism-based; set-up: dose 200 mg/kg, route oral; conditions: in vivo, 1 h; procedure, shortened: as §2
Mus musculus [6] = test: Inhibition of xylene-induced ear edema in Kunming mouse at 20 mg/kg, po after 2 hrs relative to control; type: functional; procedure, shortened: as §1
Mus musculus [7] = test: Toxicity in mouse assessed as tail bleeding time at 200 mg/kg, po after 90 mins; type: organism-based; set-up: dose 200 mg/kg, route oral; conditions: in vivo, 1.5 h; procedure, shortened: as §2
Mus musculus [8] = test: Toxicity in mouse assessed as tail bleeding time at 200 mg/kg, po after 30 mins; type: organism-based; set-up: dose 200 mg/kg, route oral; conditions: in vivo, 0.5 h; procedure, shortened: as §2

Structure (SMILES)	Activity (Mus musculus [1])	Activity (Mus musculus [4])	Activity (Mus musculus [5])	inhibition in vivo at 20 mg/kg (Mus musculus [6])	Activity (Mus musculus [7])	Activity (Mus musculus [8])	further results
O=Cc1ccc(Cl)cc1	3.8 mg						
O=Cc1ccccc1 [BENZALDEHYDE]	3.45 mg						
C[C@@H](O)[C@H](CO)NC(=O)c1ccccc1	3.32 mg						
O=C(Cc1ccccc1)NC(CO)CCO (single isomer, unassigned)	3.44 mg						
O=C(Cc1ccccc1)NC(CO)CCCO (single isomer, unassigned)	3.53 mg						
CC(O)C(CO)NC(=O)Cc1ccccc1 (single isomer, unassigned)	3.35 mg						
Cc1ccc(C=O)cc1	3.72 mg						
CC(=O)Oc1ccccc1C(=O)O [ASPIRIN]							Activity (Mus musculus [2]): 1.85 mg; inhibition in vivo at 30 mg/kg (Mus musculus [3]): 40.7%
O=C(N[C@H](CO)CCCO)c1ccccc1	3.38 mg						
O=C(NC(CO)CO)c1ccccc1	3.25 mg						
O=C(N[C@H](CO)CCO)c1ccccc1	4.01 mg						
O=Cc1cccc([N+](=O)[O-])c1 [3-NITROBENZALDEHYDE]	3.5 mg						
O=Cc1ccc([N+](=O)[O-])cc1	3.39 mg						
O=C(Cc1ccccc1)N[C@H]1CO[C@H](c2cccc([N+](=O)[O-])c2)OC1		118.5 s	119.2 s	42.6%	118.6 s	117.7 s	
O=C(Cc1ccccc1)N[C@H]1CO[C@@H](c2ccc([N+](=O)[O-])cc2)OC1		120.2 s	117.6 s	43.3%	117.7 s	120.7 s	
O=C(Cc1ccccc1)NC(CO)CO	3.88 mg						
C[C@@H]1O[C@@H](c2cccc([N+](=O)[O-])c2)OC[C@H]1NC(=O)Cc1ccccc1		118.7 s	118.5 s	47.1%	118.6 s	120.1 s	
O=C(Cc1ccccc1)N[C@H]1CO[C@@H](c2ccccc2)OC1		119.3 s	117.8 s	38.5%	118.9 s	118.5 s	
C[C@@H]1O[C@H](c2ccc(Cl)cc2)OC[C@H]1NC(=O)Cc1ccccc1		119.6 s	118.6 s	46.1%	119 s	118.4 s	
O=C(N[C@H]1CO[C@H](c2ccc(Cl)cc2)OC1)c1ccccc1		118.9 s	118.7 s	47.4%	119.6 s	119 s	
C[C@@H]1O[C@H](c2ccc([N+](=O)[O-])cc2)OC[C@H]1NC(=O)c1ccccc1		118.1 s	118.8 s	55.4%	119 s	117.8 s	
Cc1ccc([C@H]2OC[C@@H](NC(=O)Cc3ccccc3)[C@H](C)O2)cc1		118.6 s	119 s	41%	118.5 s	117.9 s	
O=C/C=C/c1ccccc1	3.4 mg						
